Dynein transport: blocks dynein driven cargo transport along microtubules. 3617.4 mouse cells, GR-EGFP nuclear translocation imaging; test concentration mostly 20 µM; stimulated with dexamethasone, 1 µM; hits give low values. z-score, hits read low. hit rate 0.47% among 220,000. AID 1381;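 active = plate z-score of nuclear minus cytoplasmic receptor signal below a set negative limit, without overly bright fluorescence or cell loss, cut at about -3.5 in these data, passing the limit was not always enough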;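 also: z-score of nuclear minus cytoplasmic ring GR-EGFP intensity difference per well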
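Buffer or medium: tet-free medium with charcoal-stripped serum / Also added: dexamethasone agonist, 1.0 µM final, for 30 min / Timing: induction 48 h, compound 1 h, agonist 30 min / Measured by: high-content fluorescence imaging after fixation / Read-out: nuclear-to-cytoplasmic GR-EGFP distribution per well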
bCat nuc transl: modulators of beta-catenin nuclear translocation. HeLa beta-catenin nuclear translocation, immunofluorescence imaging. nuclear translocation activity, % at 5 µM. hit rate 0.3% among 190,000. AID 1665;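 active = nuclear translocation activity above 50% at 5 µM, with a well cell count of 50 or more; inconclusive = wells under 50 cells across six images, flagged as toxic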;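 also: per-cell ratio of nuclear to cytoplasmic median beta-catenin stain intensity; plate controls were DMSO negative control for no effect and GSK-3 inhibitor IX positive control for full effect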
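Read-out: Nuclear/cytoplasmic beta-catenin signal ratio, % activation | Assay system: Human HeLa cell line | Times: 24 h compound exposure at 37°C, 5% CO2 | Signal: Fluorescence imaging of beta-catenin antibody stain plus DAPI | Dosing: 5 µM primary, 0.02–20 µM confirmation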
MT stabilize HCS: microtubule stabilizers in HeLa cells. hit rate 0.83% among 200,000. % tubulin-high responders, % at 10 µM. HeLa tubulin immunostaining HCS, 24 h; share of cells brighter than vehicle mean+2SD. AID 2205;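 active = plate Z-score above 3 for both tubulin-high and condensed-nucleus cell shares, with cell loss under 80%, at 10 µM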;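 also: anti alpha tubulin signal scored within the nucleus-defined area of each cell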
HSV replic up: increases HSV replication in cells | hit rate 0.005% among 220,000 | HSV replication augmentation in cells, fold increase | maximum fold increase; in the data active = maximum fold increase above about 1.5; inconclusive = no clear call, values can overlap the other calls; tested in PC3 cells
Lmaj promast: Leishmania major promastigote growth inhibition. Leishmania major promastigotes, resazurin fluorescence viability. inhibition, % at 10 µM. hit rate 9% among 200,000. AID 1063; in the data active = inhibition above about 50%;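 also: promastigotes grown with compound for 44 hours at 28 °C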
An asterisk follows results filed as active; i = inactive; ? = inconclusive; · = no result shown. In the library only some 8.9% were active in any assay of this set; here they are far more common.

SMILES | Dynein transport | bCat nuc transl | MT stabilize HCS | HSV replic up | Lmaj promast
Cc1cnc(NC(=O)CSc2nnc(N)s2)s1 | -1.48 | -1.7 | 1.0 | i | -6.5
COc1ccc(C(=O)NC(Nc2ccccc2)C(Cl)(Cl)Cl)cc1 (centres undefined) | 3.31 | -0.7 | 2.1 | i | 99.3*
Oc1cccc(Nc2nc(O)c(/C=C3\C=Nc4ccccc43)s2)c1 | 0.847 | 2.3 | · | · | ·
COc1cccc(C(C(=O)NC(C)(C)C)N(Cc2ccco2)C(=O)CCC(=O)Nc2cc(C)on2)c1OC (centres undefined) | 0.477 | -0.3 | 2.3 | i | -6.4
CCn1c(SCC(=O)Nc2nc(-c3ccc(C)cc3)cs2)nnc1-c1ccccc1O | -1.28 | -0.2 | 3.3 | i | 100.3*
CCN1CCc2nc(NC(=O)CC(c3ccccc3)c3ccccc3)sc2C1 | 0.54 | -1.3 | 3.7 | i | 55.5*
O=C(COC(=O)CCSc1ccccc1Cl)NCc1ccco1 | -0.233 | 0.8 | 1.7 | i | 1.5
CC1(C)OC2OC(C(=O)N/N=C/c3cc(Br)ccc3O)C3OC(C)(C)OC3C2O1 (centres undefined) | -0.603 | -0.4 | 3.4 | i | -2.4
CC/C(Cc1ccccc1)=N\NC(=O)c1cc([N+](=O)[O-])cc([N+](=O)[O-])c1 | 0.481 | 1.8 | 1.1 | i | 58.9*
CC(C)(C)C(=O)Nc1ccc(C(=O)N/N=C/c2ccccc2OC(=O)c2ccc(Cl)cc2)cc1 | -0.584 | 2.1 | 2.5 | i | 54.8*
CNc1nc(-c2ccc3c(c2)CCN3C(=O)c2ccccc2C)cs1 | -0.399 | 0.8 | 1.8 | i | 7.6
CCC(C)Nc1nc(Cl)nc(NCCOc2ccccc2)n1 (centres undefined) | 0.166 | 0.5 | 2.8 | i | 79.7*
Cn1c(CNC(=O)OC(C)(C)C)nnc1SCc1c(Cl)cccc1Cl | -0.231 | -0.1 | · | i | ·
N#CC1=C2SCN(Cc3ccco3)CN2C(=O)CC1c1c(F)cccc1Cl (centres undefined) | -1.03 | · | 6.8 | i | 74.8*
CCC(=O)Nc1ccc(C(=O)CSc2nnc(-c3ccc(NS(C)(=O)=O)cc3)n2C)cc1OC | 0.257 | 1.3 | 2.0 | i | -4.8
COCC(C)n1c(SCc2nc3ccccc3c(=O)[nH]2)nc2ccccc2c1=O (centres undefined) | -0.0753 | -4.2 | 1.1 | i | 7.0
Cc1ccccc1-n1c(SCC(=O)N2CCC(C(=O)O)CC2)nnc1-c1ccncc1 | -0.716 | -0.4 | 1.2 | i | 0.3
O=C(Nc1nc2ccccc2s1)c1cc(-c2ccccc2)nn1-c1ccccc1 | -0.397 | 5.2 | 4.2 | i | 92.5*
C=CCOc1ccccc1CNCCCN1CCOCC1 | 3.32 | 0.7 | 2.0 | i | 0.4
COc1ccc(/C=N/NC(=O)c2ccoc2C)cc1COc1c(C)cccc1C | -0.363 | 1.6 | 1.0 | i | 99.8*
S=C(NCCCN1CCOCC1)N1CCN(c2nc(-c3ccccc3)cs2)CC1 | 0.567 | -0.1 | 2.1 | i | 82.5*
CCOC(=O)c1c(C)nc2sc3c(=O)n(-c4ccc(C)cc4)cnc3c2c1-c1ccc(OC)cc1 | 0.474 | -0.2 | 1.7 | i | -0.4
Cc1nc(NC(=O)CCCC(=O)Nc2nc(C)c(C)s2)sc1C | 0.72 | -0.9 | 4.0 | i | 3.3
COc1cc(OC)cc(C(=O)NNc2nc3cc4c(cc3s2)OCO4)c1 | -1 | -5.1 | 2.9 | i | 40.4
C=CCc1cc(C)ccc1OCCn1ccnc1 | 1.12 | · | 2.5 | i | 3.7
SMILES | Dynein transport | bCat nuc transl | MT stabilize HCS | HSV replic up | Lmaj promast
Cc1ccc(C2=N/C(=C\c3cccnc3)C(=O)O2)cc1 | 0.408 | 0.5 | 2.0 | i | 66.2*
O=C(Nc1ccc(Cl)c(Cl)c1)N1CC=CCC1 | -0.298 | -4.4 | 3.8 | i | 85.1*
CCCCCOC(=O)c1ccc(OC(=O)c2cncc(Br)c2)cc1 | -0.678 | -1.5 | 2.1 | i | -8.4
COc1ccc(C2NCCc3c2[nH]c2ccccc32)cc1CSc1nc2ccccc2s1 (centres undefined) | -0.894 | -1.6 | 8.2 | i | 60.4*
Cc1cc(C)n(-c2nc3sc4c(c3c(=O)[nH]2)CCCC4)n1 | 0.433 | 2.7 | 2.0 | · | 99.2*
O=C(CN(Cc1ccco1)C(=O)CCC(=O)Nc1ccccn1)NCCc1ccccc1 | 1.2 | -0.1 | 2.1 | i | 98.0*
Fc1ccc(C2c3[nH]c4ccccc4c3CCN2Cc2cccn2-c2ncccn2)cc1 (centres undefined) | 0.78 | 0.9 | 2.1 | i | 67.1*
COc1ccc(Nc2nc(CC(C)=O)ns2)cc1 | -0.0572 | -7.1 | 3.7 | i | -3.0
CC1CN(CCOc2ccc(Cl)cc2Cl)CC(C)O1 (centres undefined) | -0.551 | -4.9 | 5.1 | i | 40.0
CC(C)(C)C(=O)Nc1ccc(C(=O)N/N=C/c2ccccc2OC(=O)c2ccccc2)cc1 | -0.544 | 1.0 | 1.4 | i | 49.7
Cc1ccccc1N1CCN(C(=S)c2ccc(-c3ccc([N+](=O)[O-])cc3)o2)CC1 | -0.153 | -0.2 | · | i | ·
COC(=O)CN(c1ccc(OC)cc1)S(=O)(=O)c1ccc(OC)c(OC)c1 | -0.625 | 0.2 | 2.8 | i | -1.4
COc1ccc(-c2[nH]c(-c3ccc(C)cc3)nc2SCC(=O)Nc2nccs2)cc1 | -0.0798 | 0.5 | 3.8 | i | 23.3
CN1CCN(C(=O)CCn2nc(-c3ccccc3)c3ccccc3c2=O)CC1 | 1.2 | 1.2 | 3.8 | i | 53.6*
CCNC(=O)N1c2ccc(OCC)cc2C(C)=CC1(C)C | -1.09 | -5.6 | 3.7 | i | 11.1
CCOC(=O)C1CCN(Cc2cn(C)nc2-c2ccc(Oc3ccccc3)cc2)CC1 | -1.16 | 2.7 | 3.5 | i | 78.8*
CCC/C(O)=C1\C(=O)CC(C)(C)CC1=Nc1ccc(OC)cc1OC | 2.94 | 76.1* | 53.3 | i | 4.2
COC(=O)c1ccc(S(=O)(=O)N2CCCN(Cc3ccccc3)CC2)n1C | -0.222 | 1.1 | · | i | ·
O=C(NC1CCCCC1)N1CCC(c2nc(-c3ccc(S(=O)(=O)N4CCCC4)cc3)no2)CC1 | -0.586 | 0.9 | 35.1* | i | 75.0*
CCc1nc(SCc2ccccn2)c2c(=O)n(C)c(=O)n(C)c2n1 | -0.75 | -3.7 | 2.0 | i | 7.2
CCc1nnc(NC(=O)c2ccc(S(=O)(=O)N(CC(C)C)CC(C)C)cc2)o1 | 1.59 | -7.5 | 3.7 | i | 96.3*
Cc1onc(C(=O)NCc2cccs2)c1[N+](=O)[O-] | -0.19 | -0.5 | 2.5 | i | -0.9
Cc1cccc(NC(=S)N(CCCN2CCOCC2)C(C)c2cc3ccccc3o2)c1 (centres undefined) | 1.08 | -0.7 | 2.6 | i | 81.1*
CCC1CSC(Nc2ccc(C(=O)/C=C/c3ccc(OC)c(OC)c3)cc2)=N1 (centres undefined) | -0.922 | 11.3 | 8.1 | i | 96.3*
CCOC(=O)C(C)(C)N(Cc1cccc(C)c1)S(=O)(=O)c1ccc(Cl)c([N+](=O)[O-])c1 | -0.0398 | 0.6 | 2.0 | i | 86.0*
COc1ccc(/C=C2\COc3ccccc3C2=O)cc1OC | -3.4 | -1.3 | 3.3 | i | 100.2*

Assay outcomes (PubChem BioAssay)
